Measurements published in ChEMBL document CHEMBL5329147, “Synthesis of tryptanthrin appended dispiropyrrolidine oxindoles and their antibacterial evaluation” (RSC Med Chem, 2023).
Converted amounts (≈) assume the structure as drawn.

What was measured:
Escherichia coli = test: Antibacterial activity against Escherichia coli ATCC 25922 assessed as bacterial growth inhibition incubated for 18 to 24 hrs by broth microdilution method; type: functional; details: time 18-24 hrs
Summary of the method: (§1)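 CLSI broth microdilution. Overnight starter cultures (single colony, MHBII, 37 °C, shaking 18–24 h) were diluted by OD600 to 10^6 CFU/mL in MHBII. Two-fold dilutions from […] were made from 10 mg/mL DMSO stocks, then incubated 37 °C for 18-24 h. The MIC was the lowest concentration with no visible growth. Three independent runs, duplicate samples.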

Staphylococcus aureus [1] = test: Antibacterial activity against methicillin resistant Staphylococcus aureus NRS 129 assessed as bacterial growth inhibition incubated for 18 to 24 hrs by broth microdilution method; type: functional; details: time 18-24 hrs
Summary of the method: (§2)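 CLSI broth microdilution in MHBII; overnight starter cultures (single MHA colony, 37 °C, shaking) adjusted by OD600 to 10^6 CFU/mL. Compounds from DMSO stocks (10 mg/mL), two-fold series 64–0.5 mg/L. Incubation 37 °C, 18-24 h. MIC = lowest concentration with no visible growth. Three independent determinations, each in duplicate.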

Pseudomonas aeruginosa = test: Antibacterial activity against Pseudomonas aeruginosa ATCC 27853 assessed as bacterial growth inhibition incubated for 18 to 24 hrs by broth microdilution method; type: functional; details: time 18-24 hrs; summary of the method: as §1
Staphylococcus aureus [2] = test: Synergistic antibacterial activity against Staphylococcus aureus ATCC 29213 assessed as bacterial growth inhibition incubated for 24 hrs in presence of levofloxacin by checkerboard assay; type: functional
Summary of the method: (§3)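 Checkerboard in 96-well plates: two-fold serial dilutions, one agent along abscissa, partner antibiotic along ordinate. Wells received ~10⁵ CFU/mL S. aureus ATCC 29213 in MHBII. Incubation 37 °C, 24 h. ΣFIC = FIC A + FIC B, each FIC being combination MIC divided by MIC alone.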

Klebsiella pneumoniae = test: Antibacterial activity against Klebsiella pneumoniae BAA 1705 assessed as bacterial growth inhibition incubated for 18 to 24 hrs by broth microdilution method; type: functional; details: time 18-24 hrs; summary of the method: as §1
Staphylococcus aureus [3] = test: Synergistic antibacterial activity against Staphylococcus aureus ATCC 29213 assessed as bacterial growth inhibition incubated for 24 hrs in presence of linezolid by checkerboard assay; type: functional; summary of the method: as §3
Staphylococcus aureus [4] = test: Antibacterial activity against methicillin resistant Staphylococcus aureus NRS 119 assessed as bacterial growth inhibition incubated for 18 to 24 hrs by broth microdilution method; type: functional; details: time 18-24 hrs; summary of the method: as §2
Staphylococcus aureus [5] = test: Synergistic antibacterial activity against Staphylococcus aureus ATCC 29213 assessed as bacterial growth inhibition incubated for 24 hrs in presence of rifampicin by checkerboard assay; type: functional; summary of the method: as §3
Staphylococcus aureus [6] = test: Antibacterial activity against Staphylococcus aureus ATCC 29213 assessed as bacterial growth inhibition incubated for 18 to 24 hrs by broth microdilution method; type: functional; details: Staphylococcus aureus, ATCC 29213; time 18-24 hrs; read-out: MIC; summary of the method: as §1
Staphylococcus aureus [7] = test: Synergistic antibacterial activity against Staphylococcus aureus ATCC 29213 assessed as fractional inhibitory concentration index incubated for 24 hrs in the presence of levofloxacin by checkerboard assay; type: functional
Summary of the method: (§4)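 Checkerboard in 96-well plates. The test agent was diluted two-fold along one axis and the partner antibiotic two-fold along the other, with ~10^5 CFU/mL inoculum, 37 °C for 24 h. ΣFIC = FIC A + FIC B, each FIC being the MIC in combination divided by the MIC alone.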

Staphylococcus aureus [8] = test: Antibacterial activity against methicillin resistant Staphylococcus aureus NRS 193 assessed as bacterial growth inhibition incubated for 18 to 24 hrs by broth microdilution method; type: functional; details: time 18-24 hrs; summary of the method: as §2
Staphylococcus aureus [9] = test: Synergistic antibacterial activity against Staphylococcus aureus ATCC 29213 assessed as fractional inhibitory concentration index incubated for 24 hrs in the presence of rifampicin by checkerboard assay; type: functional; summary of the method: as §4
Staphylococcus aureus [10] = test: Synergistic antibacterial activity against Staphylococcus aureus ATCC 29213 assessed as fractional inhibitory concentration index incubated for 24 hrs in the presence of minocycline by checkerboard assay; type: functional; summary of the method: as §4
Staphylococcus aureus [11] = test: Antibacterial activity against methicillin resistant Staphylococcus aureus NRS 191 assessed as bacterial growth inhibition incubated for 18 to 24 hrs by broth microdilution method; type: functional; details: time 18-24 hrs; summary of the method: as §2
Staphylococcus aureus [12] = test: Synergistic antibacterial activity against Staphylococcus aureus ATCC 29213 assessed as fractional inhibitory concentration index incubated for 24 hrs in the presence of meropenem by checkerboard assay; type: functional; summary of the method: as §4
Staphylococcus aureus [13] = test: Antibacterial activity against vancomycin resistant Staphylococcus aureus […] 12 assessed as bacterial growth inhibition incubated for 18 to 24 hrs by broth microdilution method; type: functional; details: time 18-24 hrs; summary of the method: as §2
Staphylococcus aureus [14] = test: Synergistic antibacterial activity against Staphylococcus aureus ATCC 29213 assessed as bacterial growth inhibition incubated for 24 hrs in presence of gentamycin by checkerboard assay; type: functional; summary of the method: as §3
Staphylococcus aureus [15] = test: Antibacterial activity against methicillin resistant Staphylococcus aureus NRS 194 assessed as bacterial growth inhibition incubated for 18 to 24 hrs by broth microdilution method; type: functional; details: time 18-24 hrs; summary of the method: as §2
Staphylococcus aureus [16] = test: Synergistic antibacterial activity against Staphylococcus aureus ATCC 29213 assessed as fractional inhibitory concentration index incubated for 24 hrs in the presence of linezolid by checkerboard assay; type: functional; summary of the method: as §4
Staphylococcus aureus [17] = test: Synergistic antibacterial activity against Staphylococcus aureus ATCC 29213 assessed as bacterial growth inhibition incubated for 24 hrs in presence of daptomycin by checkerboard assay; type: functional; summary of the method: as §3
Staphylococcus aureus [18] = test: Antibacterial activity against methicillin resistant Staphylococcus aureus NRS 192 assessed as bacterial growth inhibition incubated for 18 to 24 hrs by broth microdilution method; type: functional; details: time 18-24 hrs; summary of the method: as §2
Staphylococcus aureus [19] = test: Antibacterial activity against methicillin resistant Staphylococcus aureus NRS 186 assessed as bacterial growth inhibition incubated for 18 to 24 hrs by broth microdilution method; type: functional; details: time 18-24 hrs; summary of the method: as §2
Staphylococcus aureus [20] = test: Synergistic antibacterial activity against Staphylococcus aureus ATCC 29213 assessed as fractional inhibitory concentration index incubated for 24 hrs in the presence of gentamycin by checkerboard assay; type: functional; summary of the method: as §4
Vero = test: Cytotoxicity against African green monkey Vero cells assessed as cell viability incubated for 72 hrs by MTT assay; type: toxicity, cell-based; details: chlorocebus sabaeus
Summary of the method: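 MTT assay on Vero cells, ~10^3 cells/well, 37 °C, 5% CO2. Compound was added at 24 h (100-12.5 μg/mL) for 72 h, then MTT for 4 h at 37 °C. Formazan was dissolved in DMSO and read at 540 nm. CC50 was the lowest concentration giving 50% viability loss. Doxorubicin positive control; triplicate.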

[21] = Selectivity ratio of CC50 for African green monkey Vero cells to MIC against Staphylococcus aureus ATCC 29213; type: toxicity, cell-based
Staphylococcus aureus [22] = test: Synergistic antibacterial activity against Staphylococcus aureus ATCC 29213 assessed as bacterial growth inhibition incubated for 24 hrs in presence of minocycline by checkerboard assay; type: functional; summary of the method: as §3
Staphylococcus aureus [23] = test: Antibacterial activity against methicillin resistant Staphylococcus aureus NRS 198 assessed as bacterial growth inhibition incubated for 18 to 24 hrs by broth microdilution method; type: functional; details: time 18-24 hrs; summary of the method: as §2
Staphylococcus aureus [24] = test: Synergistic antibacterial activity against Staphylococcus aureus ATCC 29213 assessed as bacterial growth inhibition incubated for 24 hrs in presence of ceftazidime by checkerboard assay; type: functional; summary of the method: as §3
Staphylococcus aureus [25] = test: Synergistic antibacterial activity against Staphylococcus aureus ATCC 29213 assessed as fractional inhibitory concentration index incubated for 24 hrs in the presence of vancomycin by checkerboard assay; type: functional; summary of the method: as §4
Staphylococcus aureus [26] = test: Synergistic antibacterial activity against Staphylococcus aureus ATCC 29213 assessed as bacterial growth inhibition incubated for 24 hrs in presence of vancomycin by checkerboard assay; type: functional; summary of the method: as §3
Staphylococcus aureus [27] = test: Bactericidal activity against Staphylococcus aureus ATCC 29213 assessed as reduction in bacterial load at 10 times of MIC incubated for 24 hrs by time kill analysis; type: functional
Summary of the method: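 Time-kill assay. ~10^6 CFU/mL in MHBII was exposed to 1X and 10X MIC, 37 °C with shaking for 24 h. Samples were taken at 0, 1, 6 and 24 h, serially diluted in PBS, plated on MHA and incubated 37 °C 18–20 h. Colonies were counted as CFU/mL survivors. Three repeats in duplicate; mean plotted.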

Staphylococcus aureus [28] = test: Synergistic antibacterial activity against Staphylococcus aureus ATCC 29213 assessed as fractional inhibitory concentration index incubated for 24 hrs in the presence of ceftazidime by checkerboard assay; type: functional; summary of the method: as §4
Acinetobacter baumannii = test: Antibacterial activity against Acinetobacter baumannii BAA-1605 assessed as bacterial growth inhibition incubated for 18 to 24 hrs by broth microdilution method; type: functional; details: time 18-24 hrs; summary of the method: as §1
Staphylococcus aureus [29] = test: Antibacterial activity against vancomycin resistant Staphylococcus aureus […] 4 assessed as bacterial growth inhibition incubated for 18 to 24 hrs by broth microdilution method; type: functional; details: time 18-24 hrs; summary of the method: as §2
Staphylococcus aureus [30] = test: Antibacterial activity against methicillin sensitive Staphylococcus aureus ATCC 29213 assessed as bacterial growth inhibition incubated for 18 to 24 hrs by broth microdilution method; type: functional; details: time 18-24 hrs; summary of the method: as §2
Staphylococcus aureus [31] = test: Synergistic antibacterial activity against Staphylococcus aureus ATCC 29213 assessed as bacterial growth inhibition incubated for 24 hrs in presence of meropenem by checkerboard assay; type: functional; summary of the method: as §3
Staphylococcus aureus [32] = test: Synergistic antibacterial activity against Staphylococcus aureus ATCC 29213 assessed as fractional inhibitory concentration index incubated for 24 hrs in the presence of daptomycin by checkerboard assay; type: functional; summary of the method: as §4

CCN1C(=O)[C@@]2(CN(C)C3(c4cc(Br)ccc4-n4c3nc3ccccc3c4=O)C2(C#N)C#N)c2ccccc21 (stereo partly drawn)
MIC (Escherichia coli): > 64 µg/mL
MIC (Staphylococcus aureus [1]): 0.125 µg/mL (≈ 0.216 µM)
MIC (Pseudomonas aeruginosa): > 64 µg/mL
MIC (Staphylococcus aureus [2]): 0.25 µg/mL
MIC (Klebsiella pneumoniae): > 64 µg/mL
MIC (Staphylococcus aureus [3]): 0.25 µg/mL
MIC (Staphylococcus aureus [4]): 0.125 µg/mL (≈ 0.216 µM)
MIC (Staphylococcus aureus [5]): 0.25 µg/mL
MIC (Staphylococcus aureus [6]): 0.125 µg/mL (≈ 0.216 µM)
FIC (Staphylococcus aureus [7]): 2
MIC (Staphylococcus aureus [8]): 0.25 µg/mL (≈ 0.433 µM)
FIC (Staphylococcus aureus [9]): 2
FIC (Staphylococcus aureus [10]): 2
MIC (Staphylococcus aureus [11]): 0.063 µg/mL (≈ 0.109 µM)
FIC (Staphylococcus aureus [12]): 2
MIC (Staphylococcus aureus [13]): 0.25 µg/mL (≈ 0.433 µM)
MIC (Staphylococcus aureus [14]): 0.25 µg/mL
MIC (Staphylococcus aureus [15]): 0.5 µg/mL (≈ 0.866 µM)
FIC (Staphylococcus aureus [16]): 2
MIC (Staphylococcus aureus [17]): 0.25 µg/mL
MIC (Staphylococcus aureus [18]): 0.125 µg/mL (≈ 0.216 µM)
MIC (Staphylococcus aureus [19]): 0.25 µg/mL (≈ 0.433 µM)
FIC (Staphylococcus aureus [20]): 2
Activity (Vero): Non-Toxic
selectivity ratio [21]: 40
MIC (Staphylococcus aureus [22]): 0.25 µg/mL
MIC (Staphylococcus aureus [23]): 0.125 µg/mL (≈ 0.216 µM)
MIC (Staphylococcus aureus [24]): 0.25 µg/mL
FIC (Staphylococcus aureus [25]): 2
MIC (Staphylococcus aureus [26]): 0.25 µg/mL
Activity (Staphylococcus aureus [27]): Dose-Dependent Effect
Activity (Staphylococcus aureus [27]; record 2): ~2.7 log10CFU/ml
FIC (Staphylococcus aureus [28]): 2
MIC (Acinetobacter baumannii): > 64 µg/mL
MIC (Staphylococcus aureus [29]): 0.5 µg/mL (≈ 0.866 µM)
MIC (Staphylococcus aureus [30]): 0.125 µg/mL (≈ 0.216 µM)
MIC (Staphylococcus aureus [31]): 0.25 µg/mL
FIC (Staphylococcus aureus [32]): 2
